ChEMBL document CHEMBL4414577, “Discovery of Pyrrolo[2,3-b]pyridine (1,7-Dideazapurine) Nucleoside Analogues as Anti-Trypanosoma cruzi Agents” (J Med Chem, 2019)
Calls of active or inactive are those of the source. No cut-off for these calls is given here.

Assays:
[1] = biological target: Cytochrome P450 (Homo sapiens, UniProt P04798+P05177+P05181+P08684+P10632+P10635+P11509+P11712+P13584+P20813+P20815+P20853+P24462+P24903+P33260+P33261+P51589+P78329+P98187+Q02928+Q08477+Q16678+Q16696+Q5TCH4+Q6VVX0+Q7Z449+Q8TAV3+Q96SQ9+Q9HB55); assay: Drug metabolism in human liver S9 fraction assessed as CYP450-mediated metabolism by measuring parent compound remaining at 5 uM incubated for 15 mins in presence of NADPH by UPLC-MS analysis; assay type: ADME, subcellular; conditions: read-out: Stability
How it was run: (§1)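 Compound incubated with male mouse, rat, dog or pooled human S9 fractions, with NADPH (phase I) or […], sampled at 0, 15, 30 and 60 min. Read-out is percent parent remaining. Two independent experiments of two biological replicates; diclofenac and fluconazole used as assay controls.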

[2] = Drug metabolism in mouse liver microsomes assessed as UGT-mediated metabolism by measuring compound remaining at 5 uM incubated for 30 mins in presence of UDPGA by UPLC-MS analysis; assay type: ADME; conditions: read-out: Stability; how it was run: as §1
[3] = biological target: T1, UDP-glucuronosyltransferases (UGTs) (Homo sapiens, UniProt O60656+O75310+O75795+P06133+P0DTE4+P0DTE5+P16662+P19224+P22309+P22310+P35503+P35504+P36537+P54855+Q6UWM9+Q9BY64+Q9HAW7+Q9HAW8+Q9HAW9); assay: Drug metabolism in human liver S9 fraction assessed as UGT-mediated metabolism by measuring compound remaining at 5 uM incubated for 60 mins in presence of UDPGA by UPLC-MS analysis; assay type: ADME, subcellular; conditions: read-out: Stability; how it was run: as §1
[4] = Drug metabolism in mouse liver microsomes assessed as CYP450-mediated metabolism by measuring parent compound remaining at 5 uM incubated for 30 mins in presence of NADPH by UPLC-MS analysis; assay type: ADME; conditions: read-out: Stability; how it was run: as §1
[5] = Toxicity in Swiss Webster mouse infected with Trypanosoma cruzi Y trypomastigotes assessed as body weight loss at 25 mg/kg, po administered twice daily for 5 days with 2 days interval for 3 cycles; assay type: organism-based; conditions: in vivo
How it was run: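 Y-strain-infected male Swiss Webster mice were dosed orally for 15 days (three rounds of 5 days, 2 drug-free days between) starting at 5 dpi. Regimens were 25 mg/kg b.i.d. or benznidazole 100 mg/kg s.i.d. Weight loss was recorded as a sign of toxicity, with mortality checked daily up to 53 dpi. There were six mice per group.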

[6] = Drug metabolism in dog liver microsomes assessed as UGT-mediated metabolism by measuring compound remaining at 5 uM measured immediately in presence of UDPGA by UPLC-MS analysis; assay type: ADME, Canis lupus familiaris; conditions: read-out: Stability; how it was run: as §1
[7] = test system: Trypanosoma cruzi; assay: In vivo antitrypanosomal activity against Trypanosoma cruzi Y trypomastigotes infected in Swiss mouse assessed as reduction in parasitemia at 25 mg/kg, po administered twice daily for 5 days with 2 days interval for 3 cycles in presence of cyclophosphamide by light microscopy; assay type: functional, organism-based
How it was run: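 Infected mice were dosed orally at 25 mg/kg b.i.d. from 5 dpi, either for 5 days or for 15 days (3 × 5 days, 2 days apart). Mice with negative parasitemia up to 30 days post-treatment then received cyclophosphamide i.p. at 50 mg/kg/day. This was given in three cycles of 4 days, each followed by 3 drug-free days. Tail-vein blood parasitemia was then read by light microscopy.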

[8] = Drug metabolism in mouse liver microsomes assessed as UGT-mediated metabolism by measuring compound remaining at 5 uM measured immediately in presence of UDPGA by UPLC-MS analysis; assay type: ADME; conditions: read-out: Stability; how it was run: as §1
[9] = Drug metabolism in rat liver microsomes assessed as UGT-mediated metabolism by measuring compound remaining at 5 uM incubated for 15 mins in presence of UDPGA by UPLC-MS analysis; assay type: ADME; conditions: read-out: Stability; how it was run: as §1
[10] = Drug metabolism in rat liver microsomes assessed as CYP450-mediated metabolism by measuring parent compound remaining at 5 uM incubated for 30 mins in presence of NADPH by UPLC-MS analysis; assay type: ADME; conditions: read-out: Stability; how it was run: as §1
[11] = test system: Trypanosoma cruzi; assay: Antitrypanosomal activity against Trypanosoma cruzi Tulahuen CL2 amastigotes infected in human MRC5 SV2 cells incubated for 7 days by chlorophenol red beta-D-galactopyranoside substrate based spectrophotometric assay; assay type: functional, organism-based; conditions: Tulahuen CL2, MRC-5 SV2, 168 h
How it was run: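 Intracellular amastigotes of β-galactosidase-expressing Tulahuen strain grown in MRC-5 fibroblast host cells. EC50 in μM given as mean and SEM of two or three independent experiments; some values come from a single determination.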

[12] = Drug metabolism in rat liver microsomes assessed as CYP450-mediated metabolism by measuring parent compound remaining at 5 uM incubated for 60 mins in presence of NADPH by UPLC-MS analysis; assay type: ADME; conditions: read-out: Stability; how it was run: as §1
[13] = biological target: T1, UDP-glucuronosyltransferases (UGTs); assay: Drug metabolism in human liver S9 fraction assessed as UGT-mediated metabolism by measuring compound remaining at 5 uM incubated for 30 mins in presence of UDPGA by UPLC-MS analysis; assay type: ADME, subcellular; conditions: read-out: Stability; how it was run: as §1
[14] = test system: L929; assay: Cytotoxicity against mouse L929 cells assessed as reduction in cell viability; assay type: cell-based
[15] = Drug metabolism in dog liver microsomes assessed as UGT-mediated metabolism by measuring compound remaining at 5 uM incubated for 30 mins in presence of UDPGA by UPLC-MS analysis; assay type: ADME, Canis lupus familiaris; conditions: read-out: Stability; how it was run: as §1
[16] = Drug metabolism in rat liver microsomes assessed as UGT-mediated metabolism by measuring compound remaining at 5 uM incubated for 60 mins in presence of UDPGA by UPLC-MS analysis; assay type: ADME; conditions: read-out: Stability; how it was run: as §1
[17] = Drug metabolism in mouse liver microsomes assessed as UGT-mediated metabolism by measuring compound remaining at 5 uM incubated for 60 mins in presence of UDPGA by UPLC-MS analysis; assay type: ADME; conditions: read-out: Stability; how it was run: as §1
[18] = Drug metabolism in dog liver microsomes assessed as CYP450-mediated metabolism by measuring parent compound remaining at 5 uM incubated for 15 mins in presence of NADPH by UPLC-MS analysis; assay type: ADME, Canis lupus familiaris; conditions: read-out: Stability; how it was run: as §1
[19] = test system: Trypanosoma cruzi; assay: In vivo antitrypanosomal activity against Trypanosoma cruzi Y trypomastigotes infected in Swiss mouse assessed as reduction in parasitemia at 25 mg/kg, po administered twice daily via gavage for 5 days starting from 5 days post-infection and measured up to 30 days post-infection by light microscopic method relative to control; assay type: functional; set-up: scale not given: the % may be the effect or the level left
How it was run: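 Male Swiss Webster mice (18-20 g, six per group) were infected i.p. with 10⁴ Y-strain bloodstream trypomastigotes. Treatment began at 5 dpi, only in mice with detectable parasitemia. Dosing was 25 mg/kg b.i.d. by oral gavage for 5 days, using a 2.0 mg/mL formulation in 10% EtOH, 0.1 M citrate pH 3.02. Parasites in 5 μL tail-vein blood were counted microscopically up to 30 dpi, against vehicle-treated infected mice.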

[20] = Drug metabolism in rat liver microsomes assessed as CYP450-mediated metabolism by measuring parent compound remaining at 5 uM incubated for 15 mins in presence of NADPH by UPLC-MS analysis; assay type: ADME; conditions: read-out: Stability; how it was run: as §1
[21] = Drug metabolism in dog liver microsomes assessed as CYP450-mediated metabolism by measuring parent compound remaining at 5 uM incubated for 30 mins in presence of NADPH by UPLC-MS analysis; assay type: ADME, Canis lupus familiaris; conditions: read-out: Stability; how it was run: as §1
[22] = biological target: T1, UDP-glucuronosyltransferases (UGTs); assay: Drug metabolism in human liver S9 fraction assessed as UGT-mediated metabolism by measuring compound remaining at 5 uM measured immediately in presence of UDPGA by UPLC-MS analysis; assay type: ADME, subcellular; conditions: read-out: Stability; how it was run: as §1

remaining at 0.25 h, 5 µM [1]: 99%
remaining at 0.5 h, 5 µM [2]: 103%
remaining at 1 h, 5 µM [3]: 100%
remaining at 0.5 h, 5 µM [4]: 95%
remaining at 0 min, 5 µM [6]: 100%
remaining at 0 min, 5 µM [8]: 100%
remaining at 0.25 h, 5 µM [9]: 97%
remaining at 0.5 h, 5 µM [10]: 87%
remaining at 1 h, 5 µM [12]: 85%
remaining at 0.5 h, 5 µM [13]: 99%
remaining at 0.5 h, 5 µM [15]: 94%
remaining at 1 h, 5 µM [16]: 94%
remaining at 1 h, 5 µM [17]: 101%
remaining at 0.25 h, 5 µM [18]: 97%
remaining at 0.25 h, 5 µM [20]: 88%
remaining at 0.5 h, 5 µM [21]: 96%
remaining at 0 min, 5 µM [22]: 100%
Structure (SMILES): Nc1ccnc2c1c(I)cn2[C@@H]1O[C@H](CO)[C@@H](O)[C@H]1O
Activity [5]: Non-Toxic
Activity [7]: inactive
EC50 [11]: 40 nM
EC50 [14]: > 200000 nM
Activity [19]: 100%
